Results gathered from unrelated publications.
Compare with care: the assays were run in different laboratories.
Cell line: MCF7
Read-out: cell growth or viability

| SMILES | assay | conditions | IC50 |
| --- | --- | --- | --- |
| COc1ccc(-c2cc(-c3c(OC)cccc3OC)c3c(=O)[nH]c(=O)[nH]c3n2)cc1 | MTT | 48 h | 32.3 µM |
| COc1cc2c3c(n(CCCNC(C)C)c(=O)c2cc1OC)-c1nc2c(cc1C3=O)OCO2 |  | 72 h | 0.318 µM |
| Cc1ccccc1NC(=O)C=Cc1ccc(O)c(O)c1 | MTT |  | 44.5 µM |
| Cc1ccc(-c2cc(-c3ccc(Cl)cc3)c3c(=O)n(C)c(=O)n(C)c3n2)cc1 | MTT | 48 h | 7.49 µM |
| Cc1nc(Nc2ccc3c(c2)CC(=O)N3)c2ccccc2n1 | MTT |  | 31.3 µM |
| CC(C)NCC(COc1cccc2ccccc12)OC(=O)C=Cc1ccc(O)c(O)c1 (centres unmarked) | MTT |  | 5.37 µM |
| CC(C)CS(=O)(=O)NCc1cccc(-c2ccc3c(NC(=O)CC4CC4)n[nH]c3c2)c1 | ATP luminescence | 48 h | 42 µM |
| COc1cc2c3c(n(CCCN4CCOCC4)c(=O)c2cc1OC)-c1nc2c(cc1C3=O)OCO2 |  | 72 h | 0.936 µM |
| COc1cc2ncnc(N(C)c3ccc4c(c3)/C(=C/c3ccccc3)C(=O)N4C)c2cc1OC (mixture of isomers) | MTT |  | 9.38 µM |
| Cc1ccc(-c2cc(-c3ccc(N(C)C)cc3)c3c(=O)n(C)c(=O)n(C)c3n2)cc1 | MTT | 48 h | 15.8 µM |
| Cc1nc(Nc2ccc3c(c2)/C(=C/c2ccccc2Cl)C(=O)N3)c2ccccc2n1 | MTT |  | 6.45 µM |
| CN(Cc1cnc2nc(N)nc(N)c2n1)c1ccc(C(=O)N[C@@H](CCC(=O)O)C(=O)O)cc1 | MTT |  | 19 µM |
| CCNCCCn1c2c(c3cc(OC)c(OC)cc3c1=O)C(=O)c1cc3c(nc1-2)OCO3 |  | 72 h | 0.262 µM |
| COc1ccc(-c2cc(-c3cccc(Br)c3)c3c(=O)n(C)c(=O)n(C)c3n2)cc1 | MTT | 48 h | 13.5 µM |
| Cc1nc(N(C)c2ccc3c(c2)/C(=C/c2ccccc2Cl)C(=O)N3C)c2ccccc2n1 | MTT |  | 10.8 µM |
| COc1ccc(-c2cc(-c3ccccc3Cl)c3c(=O)[nH]c(=O)[nH]c3n2)cc1 | MTT | 48 h | 17.5 µM |
| Cc1nc(N(Cc2ccccc2)c2ccc3c(c2)/C(=C/c2ccccc2)C(=O)N3Cc2ccccc2)c2ccccc2n1 (mixture of isomers) | MTT |  | 0.89 µM |
| O=C(C=Cc1ccccc1)Nc1cc(-c2ccnc(N3CCC(O)CC3)c2)ccn1 | MTT | 72 h | 2.51 µM |
| COc1cc2ncnc(Nc3ccc4c(c3)/C(=C/c3ccccc3)C(=O)N4C)c2cc1OC | MTT |  | 7.84 µM |
| Cc1nc2ccc(CN(C)c3ccc(C(=O)N[C@@H](CCC(=O)O)C(=O)O)s3)cc2c(=O)[nH]1 | MTT | 48 h | 1.98 µM |
